# From ChEMBL document CHEMBL1687848, “In vitro effect of qnrA1, qnrB1, and qnrS1 genes on fluoroquinolone activity against isogenic Escherichia coli isolates with mutations in gyrA and parC” (2011)
# Columns and labels:
# Assay type in all cases: functional
# Escherichia coli [1] = test: Antibacterial activity against Escherichia coli ATCC 25922 assessed as mutant prevention concentration
# Escherichia coli [2] = test: Antibacterial activity against qnrB gene expressing Escherichia coli ATCC 25922 harboring GyrA S83L mutant and pBK-QnrB1 assessed as mutant prevention concentration
# Escherichia coli [3] = test: Antibacterial activity against Escherichia coli ATCC 25922 harboring GyrA S83L mutant assessed as mutant prevention concentration
# Escherichia coli [4] = test: Antibacterial activity against Escherichia coli ATCC 25922 expressing qnrB gene and pBK-QnrB1 assessed as earliest time required to resistant colonies visible one step below mutant prevention concentration
# Escherichia coli [5] = test: Antibacterial activity against Escherichia coli ATCC 25922 expressing qnrS gene and pBK-QnrS1 by broth microdilution method
# Escherichia coli [6] = test: Antibacterial activity against Escherichia coli ATCC 25922 assessed as earliest time required to resistant colonies visible one step below mutant prevention concentration
# Escherichia coli [7] = test: Antibacterial activity against qnrS gene expressing Escherichia coli ATCC 25922 harboring ParC S80R mutant, ParC S80R mutant and pBK-QnrS1 by broth microdilution method
# Escherichia coli [8] = test: Antibacterial activity against Escherichia coli ATCC 25922 expressing qnrB gene and pBK-QnrB1 by broth microdilution method
# Escherichia coli [9] = test: Antibacterial activity against Escherichia coli ATCC 25922 expressing qnrS gene and pBK-QnrS1 assessed as earliest time required to resistant colonies visible one step below mutant prevention concentration
# Escherichia coli [10] = test: Antibacterial activity against qnrB gene expressing Escherichia coli ATCC 25922 harboring GyrA S83L mutant and pBK-QnrB1 by broth microdilution method
# Escherichia coli [11] = test: Antibacterial activity against Escherichia coli ATCC 25922 expressing qnrA gene and pBK-QnrA1 assessed as earliest time required to resistant colonies visible one step below mutant prevention concentration
# Escherichia coli [12] = test: Antibacterial activity against qnrS gene expressing Escherichia coli ATCC 25922 harboring GyrA S83L mutant and pBK-QnrS1 by broth microdilution method
# Escherichia coli [13] = test: Antibacterial activity against Escherichia coli ATCC 25922 expressing qnrB gene and pBK-QnrB1 assessed as mutant prevention concentration
# Escherichia coli [14] = test: Antibacterial activity against qnrS gene expressing Escherichia coli ATCC 25922 harboring ParC S80R mutant and pBK-QnrS1 by broth microdilution method
# Escherichia coli [15] = test: Antibacterial activity against Escherichia coli ATCC 25922 harboring GyrA S83L mutant assessed as resistant colonies recovered one step below mutant prevention concentration
# How it was run: (§1)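 Resistant colonies recovered from Mueller-Hinton plates one concentration step below the MPC for each fluoroquinolone were retested for MIC. Mutants taken from plated concentrations closest to the MPC had the QRDRs of gyrA and parC analysed.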
# Escherichia coli [16] = test: Antibacterial activity against qnrB gene expressing Escherichia coli ATCC 25922 harboring ParC S80R mutant and pBK-QnrB1 by broth microdilution method
# Escherichia coli [17] = test: Antibacterial activity against Escherichia coli ATCC 25922 assessed as resistant colonies recovered one step below mutant prevention concentration; how it was run: as §1
# Escherichia coli [18] = test: Antibacterial activity against qnrS gene expressing Escherichia coli ATCC 25922 harboring GyrA S83L mutant and pBK-QnrS1 assessed as mutant prevention concentration
# Escherichia coli [19] = test: Antibacterial activity against Escherichia coli ATCC 25922 expressing qnrS gene and pBK-QnrS1 assessed as mutant prevention concentration
# Escherichia coli [20] = test: Antibacterial activity against Escherichia coli ATCC 25922 harboring GyrA S83L mutant and ParC S80R mutant by broth microdilution method
# Escherichia coli [21] = test: Antibacterial activity against Escherichia coli ATCC 25922 expressing qnrA gene and pBK-QnrA1 assessed as mutant prevention concentration
# Escherichia coli [22] = test: Antibacterial activity against qnrB gene expressing Escherichia coli ATCC 25922 harboring ParC S80R mutant, ParC S80R mutant and pBK-QnrB1 by broth microdilution method
# Escherichia coli [23] = test: Antibacterial activity against qnrA gene expressing Escherichia coli ATCC 25922 harboring GyrA S83L mutant and pBK-QnrA1 assessed as earliest time required to resistant colonies visible one step below mutant prevention concentration
# Escherichia coli [24] = test: Antibacterial activity against Escherichia coli ATCC 25922 harboring GyrA S83L mutant assessed as earliest time required to resistant colonies visible one step below mutant prevention concentration
# Escherichia coli [25] = test: Antibacterial activity against qnrA gene expressing Escherichia coli ATCC 25922 harboring GyrA S83L mutant and pBK-QnrA1 assessed as resistant colonies recovered one step below mutant prevention concentration; how it was run: as §1
# Escherichia coli [26] = test: Antibacterial activity against qnrB gene expressing Escherichia coli ATCC 25922 harboring GyrA S83L mutant and pBK-QnrB1 assessed as earliest time required to resistant colonies visible one step below mutant prevention concentration
# Escherichia coli [27] = test: Antibacterial activity against qnrA gene expressing Escherichia coli ATCC 25922 harboring ParC S80R mutant, ParC S80R mutant and pBK-QnrA1 by broth microdilution method
# Escherichia coli [28] = test: Antibacterial activity against Escherichia coli ATCC 25922 expressing qnrA gene and pBK-QnrA1 by broth microdilution method
# Escherichia coli [29] = test: Antibacterial activity against Escherichia coli ATCC 25922 harboring GyrA S83L mutant by broth microdilution method
# Escherichia coli [30] = test: Antibacterial activity against Escherichia coli ATCC 25922 harboring ParC S80R mutant by broth microdilution method
# Escherichia coli [31] = test: Antibacterial activity against qnrA gene expressing Escherichia coli ATCC 25922 harboring GyrA S83L mutant and pBK-QnrA1 by broth microdilution method
# Escherichia coli [32] = test: Antibacterial activity against qnrA gene expressing Escherichia coli ATCC 25922 harboring GyrA S83L mutant and pBK-QnrA1 assessed as mutant prevention concentration
# Escherichia coli [33] = test: Antibacterial activity against Escherichia coli ATCC 25922 by broth microdilution method
# Escherichia coli [34] = test: Antibacterial activity against qnrS gene expressing Escherichia coli ATCC 25922 harboring GyrA S83L mutant and pBK-QnrS1 assessed as earliest time required to resistant colonies visible one step below mutant prevention concentration
# Escherichia coli [35] = test: Antibacterial activity against qnrA gene expressing Escherichia coli ATCC 25922 harboring ParC S80R mutant and pBK-QnrA1 by broth microdilution method
# Escherichia coli [36] = test: Antibacterial activity against qnrS gene expressing Escherichia coli ATCC 25922 harboring GyrA S83L mutant and pBK-QnrS1 assessed as resistant colonies recovered one step below mutant prevention concentration; how it was run: as §1
# Escherichia coli [37] = test: Antibacterial activity against qnrB gene expressing Escherichia coli ATCC 25922 harboring GyrA S83L mutant and pBK-QnrB1 assessed as resistant colonies recovered one step below mutant prevention concentration; how it was run: as §1
# Escherichia coli [38] = test: Antibacterial activity against Escherichia coli ATCC 25922 expressing qnrS gene and pBK-QnrS1 assessed as resistant colonies recovered one step below mutant prevention concentration; how it was run: as §1
# Escherichia coli [39] = test: Antibacterial activity against Escherichia coli ATCC 25922 expressing qnrB gene and pBK-QnrB1 assessed as resistant colonies recovered one step below mutant prevention concentration; how it was run: as §1
# Escherichia coli [40] = test: Antibacterial activity against Escherichia coli ATCC 25922 expressing qnrA gene and pBK-QnrA1 assessed as resistant colonies recovered one step below mutant prevention concentration; how it was run: as §1
smiles,measurement,setting,value
C[C@H]1COc2c(N3CCN(C)CC3)c(F)cc3c(=O)c(C(=O)O)cn1c23.C[C@H]1COc2c(N3CCN(C)CC3)c(F)cc3c(=O)c(C(=O)O)cn1c23.O [LEVOFLOXACIN],Activity,Escherichia coli [1],2 µg/mL
same,Activity,Escherichia coli [2],16 µg/mL
same,Activity,Escherichia coli [3],4 µg/mL
same,Time,Escherichia coli [4],48 h
same,MBC,Escherichia coli [5],0.5 µg/mL
same,MIC,Escherichia coli [5],0.125 µg/mL
same,Time,Escherichia coli [6],48 h
same,MBC,Escherichia coli [7],4 µg/mL
same,MIC,Escherichia coli [7],4 µg/mL
same,MBC,Escherichia coli [8],0.25 µg/mL
same,Time,Escherichia coli [9],24 h
same,MBC,Escherichia coli [10],0.5 µg/mL
same,MIC,Escherichia coli [10],0.25 µg/mL
same,Time,Escherichia coli [11],24 h
same,MBC,Escherichia coli [12],2 µg/mL
same,Activity,Escherichia coli [13],4 µg/mL
same,MBC,Escherichia coli [14],0.25 µg/mL
same,MIC,Escherichia coli [14],0.25 µg/mL
same,MIC,Escherichia coli [15],2 µg/mL
same,MBC,Escherichia coli [16],0.5 µg/mL
same,MIC,Escherichia coli [16],0.25 µg/mL
same,MIC,Escherichia coli [17],0.125 µg/mL
same,Activity,Escherichia coli [18],16 µg/mL
same,Activity,Escherichia coli [19],4 µg/mL
same,MBC,Escherichia coli [20],0.25 µg/mL
same,MIC,Escherichia coli [20],0.25 µg/mL
same,Activity,Escherichia coli [21],8 µg/mL
same,MBC,Escherichia coli [22],1 µg/mL
same,Time,Escherichia coli [23],24 h
same,Time,Escherichia coli [24],24 h
same,MIC,Escherichia coli [25],2 µg/mL
same,Time,Escherichia coli [26],72 h
same,MBC,Escherichia coli [27],4 µg/mL
same,MIC,Escherichia coli [27],2 µg/mL
same,MBC,Escherichia coli [28],0.5 µg/mL
same,MBC,Escherichia coli [29],0.25 µg/mL
same,MIC,Escherichia coli [29],0.125 µg/mL
same,MBC,Escherichia coli [30],0.008 µg/mL
same,MBC,Escherichia coli [31],0.5 µg/mL
same,Activity,Escherichia coli [32],32 µg/mL
same,MBC,Escherichia coli [33],0.03 µg/mL
same,Time,Escherichia coli [34],96 h
same,MBC,Escherichia coli [35],0.5 µg/mL
same,MIC,Escherichia coli [35],0.25 µg/mL
same,MIC,Escherichia coli [36],4 µg/mL
COc1c(N2C[C@@H]3CCCN[C@@H]3C2)c(F)cc2c(=O)c(C(=O)O)cn(C3CC3)c12 [MOXIFLOXACIN],Activity,Escherichia coli [1],2 µg/mL
same,Activity,Escherichia coli [2],32 µg/mL
same,Activity,Escherichia coli [3],4 µg/mL
same,Time,Escherichia coli [4],24 h
same,MBC,Escherichia coli [5],0.25 µg/mL
same,MIC,Escherichia coli [5],0.25 µg/mL
same,Time,Escherichia coli [6],48 h
same,MBC,Escherichia coli [7],4 µg/mL
same,MBC,Escherichia coli [8],1 µg/mL
same,MIC,Escherichia coli [8],0.25 µg/mL
same,Time,Escherichia coli [9],24 h
same,MBC,Escherichia coli [10],0.5 µg/mL
same,MIC,Escherichia coli [10],0.5 µg/mL
same,Time,Escherichia coli [11],24 h
same,MBC,Escherichia coli [12],2 µg/mL
same,MIC,Escherichia coli [12],1 µg/mL
same,Activity,Escherichia coli [13],4 µg/mL
same,MBC,Escherichia coli [14],0.5 µg/mL
same,MIC,Escherichia coli [14],0.25 µg/mL
same,MIC,Escherichia coli [15],1 µg/mL
same,MBC,Escherichia coli [16],0.5 µg/mL
same,MIC,Escherichia coli [16],0.5 µg/mL
same,Activity,Escherichia coli [18],32 µg/mL
same,Activity,Escherichia coli [19],4 µg/mL
same,MIC,Escherichia coli [37],1 µg/mL
same,MBC,Escherichia coli [20],0.25 µg/mL
same,MIC,Escherichia coli [20],0.25 µg/mL
same,MIC,Escherichia coli [38],0.5 µg/mL
same,Activity,Escherichia coli [21],8 µg/mL
same,MBC,Escherichia coli [22],2 µg/mL
same,MIC,Escherichia coli [22],1 µg/mL
same,Time,Escherichia coli [23],24 h
same,Time,Escherichia coli [24],24 h
same,MIC,Escherichia coli [39],0.5 µg/mL
same,Time,Escherichia coli [26],24 h
same,MBC,Escherichia coli [27],4 µg/mL
same,MBC,Escherichia coli [28],0.5 µg/mL
same,MIC,Escherichia coli [28],0.25 µg/mL
same,MBC,Escherichia coli [29],0.125 µg/mL
same,MBC,Escherichia coli [30],0.008 µg/mL
same,MIC,Escherichia coli [30],0.008 µg/mL
same,MIC,Escherichia coli [40],0.5 µg/mL
same,MBC,Escherichia coli [31],0.5 µg/mL
same,MIC,Escherichia coli [31],0.5 µg/mL
same,Activity,Escherichia coli [32],16 µg/mL
same,MBC,Escherichia coli [33],0.015 µg/mL
same,MIC,Escherichia coli [33],0.008 µg/mL
same,Time,Escherichia coli [34],24 h
same,MBC,Escherichia coli [35],0.5 µg/mL
same,MIC,Escherichia coli [35],0.5 µg/mL
same,MIC,Escherichia coli [36],1 µg/mL
